Measured values as given in ChEMBL document CHEMBL4308840, “Identification of the First Synthetic Allosteric Modulator of the CB2 Receptors and Evidence of Its Efficacy for Neuropathic Pain Relief” (2018).
The source made the active and inactive calls.

Legend:
[1] = molecular target: Cannabinoid receptor 1 (Homo sapiens) (UniProt P21554); assay: Positive allosteric modulation of human CB1R expressed in CHO cell membranes assessed as increase in [3H]CP55940 binding at 100 nM after 60 mins by liquid scintillation spectrometric method
Outline: (§1)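 Membranes (50 µg protein) from CHO cells stably expressing human CB1R or CB2R, incubated with 0.7 nM [3H]CP55940 in 50 mM Tris binding buffer with 0.1% BSA, pH 7.4, at 37 °C for 60 min. Vehicle 0.1% DMSO. Ended with ice-cold buffer and vacuum filtration through GF/B filters, then liquid scintillation counting. Specific binding is total minus binding with 1 µM unlabelled CP55940. Six independent experiments, each in duplicate.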

[2] = molecular target: Cannabinoid receptor 1 (Homo sapiens) (UniProt P21554); assay: Positive allosteric modulation of human CB1R expressed in CHO cell membranes assessed as increase in [3H]CP55940 binding up to 1 uM after 60 mins by liquid scintillation spectrometric method relative to control
[3] = molecular target: Cannabinoid receptor 1 (Homo sapiens) (UniProt P21554); assay: Positive allosteric modulation of human CB1R expressed in CHO cell membranes assessed as increase in [3H]CP55940 binding at 10 uM after 60 mins by liquid scintillation spectrometric method
[4] = molecular target: Cannabinoid receptor 2 (Homo sapiens) (UniProt P34972); assay: Positive allosteric modulation of human CB2R expressed in CHO cell membranes assessed as increase in [3H]CP55940 binding after 60 mins by liquid scintillation spectrometric method; outline: as §1
[5] = molecular target: Cannabinoid receptor 1 (Homo sapiens) (UniProt P21554); assay: Allosteric modulation of human CB1R expressed in CHO cell membranes assessed as effect on CP55940-stimulated [35S]GTPgammaS binding at 100 nM after 90 mins by liquid scintillation counting method; format: functional
Outline: (§2)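 Membranes (1 mg/ml) from CHO cells stably expressing human CB1R or CB2R. Incubated with 0.1 nM [35S]GTPγS and 30 µM GDP in 50 mM Tris, 10 mM MgCl2, 100 mM NaCl, 0.2 mM EDTA, 1 mM DTT, pH 7.4, 0.1% DMSO, 30 °C for 90 min. Filtered on GF/B; scintillation counting. Duplicates; six experiments for CB1R, twelve for CB2R with CP55940.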

[6] = molecular target: Cannabinoid receptor 2 (Homo sapiens) (UniProt P34972); assay: Positive allosteric modulation of human CB2R expressed in CHO cell membranes assessed as increase in CP55940-stimulated [35S]GTPgammaS binding at 100 nM after 90 mins by liquid scintillation counting method; format: functional; outline: as §2
[7] = molecular target: Cannabinoid receptor 2 (Homo sapiens) (UniProt P34972); assay: Inhibition of [35S]GTPgammaS binding to human CB2R expressed in CHO cell membranes at 100 nM after 90 mins by liquid scintillation counting method; format: functional; outline: as §2
[8] = molecular target: Cannabinoid receptor 2 (Homo sapiens) (UniProt P34972); assay: Stimulation of [35S]GTPgammaS binding to human CB2R expressed in CHO cell membranes at 100 nM after 90 mins by liquid scintillation counting method; format: functional; outline: as §2
[9] = molecular target: Cannabinoid receptor 2 (Homo sapiens) (UniProt P34972); assay: Positive allosteric modulation of human CB2R expressed in CHO cell membranes assessed as increase in 2-AG-stimulated [35S]GTPgammaS binding at 100 nM after 90 mins by liquid scintillation counting method; format: functional; outline: as §2
[10] = molecular target: Cannabinoid receptor 2 (Homo sapiens) (UniProt P34972); assay: Positive allosteric modulation of human CB2R expressed in CHO cell membranes assessed as increase in AEA-stimulated [35S]GTPgammaS binding at 100 nM after 90 mins by liquid scintillation counting method; format: functional; outline: as §2
[11] = molecular target: Cannabinoid receptor 2 (Homo sapiens) (UniProt P34972); assay: Positive allosteric modulation of human CB2R expressed in CHO cell membranes assessed as decrease in [3H]CP55940 dissociation at 100 nM up to 2 hrs by liquid scintillation spectrometric method
Outline: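 Human CB2R CHO membranes (50 µg protein) were used for [3H]CP55940 dissociation in Tris buffer with 0.1% BSA, pH 7.4, with or without 100 nM test compound. Dissociation followed 0.5–120 min at 25 °C; filtration and scintillation counting. Nonspecific binding taken with 1 µM unlabelled ligand. Four experiments in duplicate.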

[12] = molecular target: T1, Monoglyceride lipase (Homo sapiens) (UniProt Q99685); assay: Inhibition of recombinant human MAGL at <10 uM using 4-NPA as substrate after 30 mins by colorimetric method
T1 sequence (whole entry): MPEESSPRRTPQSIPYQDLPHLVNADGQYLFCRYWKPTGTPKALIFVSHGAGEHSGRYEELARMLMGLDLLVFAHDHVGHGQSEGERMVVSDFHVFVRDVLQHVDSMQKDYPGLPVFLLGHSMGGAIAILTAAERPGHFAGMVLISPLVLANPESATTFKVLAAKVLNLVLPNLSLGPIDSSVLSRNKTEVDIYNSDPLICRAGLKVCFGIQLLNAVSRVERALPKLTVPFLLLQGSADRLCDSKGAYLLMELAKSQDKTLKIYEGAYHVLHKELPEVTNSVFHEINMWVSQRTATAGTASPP
Outline: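 Human recombinant MAGL, 11 ng/well, with 100 µM (final) 4-nitrophenylacetate in 10 mM Tris pH 7.2, 1 mM EDTA, 0.1 mg/ml BSA, at room temperature for 30 min. 4-Nitrophenol release read at 405 nm. Controls were no-compound and no-enzyme reactions.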

Mus musculus [13] = assay: Antinociceptive activity in CD-1 albino mouse model of oxaliplatin-induced neuropathic pain assessed as increase in licking latency at 5 to 10 mg/kg, po treated on day 15 post oxaliplatin treatment and measured at 30 to 60 mins post dose by cold plate test; format: functional, organism-based
Outline: (§3)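 Male CD-1 mice (22–25 g) received oxaliplatin 2.4 mg kg-1 i.p. in 5% glucose on days 1-2, 5-9 and 12-14; controls got vehicle. On day 15, a single oral dose in 1% carboxymethylcellulose was given. Cold plate held at 4 °C; latency to first hind-paw licking recorded, 60 s cut-off, at 15, 30, 45, 60 and 75 min. n=16 mice over 2 sets; one-way ANOVA with Bonferroni.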

Mus musculus [14] = assay: Antinociceptive activity in CD-1 albino mouse model of oxaliplatin-induced neuropathic pain assessed as licking latency time at 20 mg/kg, po treated on day 15 post oxaliplatin treatment and measured up to 15 mins post dose by cold plate test (reference value: 9.7 +/- 0.9 secs); format: functional; outline: as §3
Mus musculus [15] = assay: Antinociceptive activity in CD-1 albino mouse model of oxaliplatin-induced neuropathic pain assessed as licking latency time at 20 mg/kg, po treated on day 15 post oxaliplatin treatment and measured at 60 mins post dose by cold plate test (reference value: 9.7 +/- 0.9 secs); format: functional; outline: as §3
Mus musculus [16] = assay: Antinociceptive activity in CD-1 albino mouse model of oxaliplatin-induced neuropathic pain assessed as increase in licking latency at 1 to 10 mg/kg, po treated 15 mins after MAGL inhibitor trans-(1-(1-(1H-1,2,4-Triazole-1-carbonyl)piperidin-4-yl)-4-benzo[d][1,3]dioxol-5-yl)-3-(4-fluorophenyl)azetidin-2-one treatment on day 15 post oxaliplatin treatment and measured up to 75 mins post dose by cold plate test; format: functional
Outline: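 Oxaliplatin model in male CD-1 mice: 2.4 mg kg-1 i.p. in 5% glucose on days 1-2, 5-9 and 12-14, tested day 15. MAGL inhibitor F 1 mg kg-1 p.o. was combined with oral test dosing, both in 1% carboxymethylcellulose. Cold plate latency at 4 °C, 60 s cut-off, read 15–75 min after dosing. 16 mice over 2 sets; ANOVA/Bonferroni; synergy by Chou-Talalay combination index.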

Mus musculus [17] = assay: Antinociceptive activity in CD-1 albino mouse model of oxaliplatin-induced neuropathic pain assessed as increase in licking latency at 20 mg/kg, po treated 15 mins after CB1R antagonist SR141716A treatment on day 15 post oxaliplatin treatment and measured up to 75 mins post dose by cold plate test; format: functional, organism-based
Outline: (§4)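 Male CD-1 mice on day 15 after oxaliplatin (2.4 mg kg-1 i.p., days 1-2, 5-9, 12-14) received the selective antagonist i.p., then the oral test dose. Cold plate at 4 °C with 60 s cut-off, licking latency read 15, 30, 45, 60 and 75 min post dose. 16 mice in 2 sets; ANOVA with Bonferroni.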

Mus musculus [18] = assay: Antinociceptive activity in CD-1 albino mouse model of oxaliplatin-induced neuropathic pain assessed as increase in licking latency at 20 mg/kg, po treated 15 mins after CB2R antagonist SR144528 treatment on day 15 post oxaliplatin treatment and measured up to 75 mins post dose by cold plate test; format: functional, organism-based; outline: as §4
[19] = molecular target: Cannabinoid receptor 1 (Homo sapiens) (UniProt P21554); assay: Displacement of [3H]CP55940 from human CB1R expressed in CHO cell membranes at 100 nM after 60 mins by liquid scintillation spectrometric method; outline: as §1

Chain of Cannabinoid receptor 1 (Homo sapiens) (P21554 whole entry): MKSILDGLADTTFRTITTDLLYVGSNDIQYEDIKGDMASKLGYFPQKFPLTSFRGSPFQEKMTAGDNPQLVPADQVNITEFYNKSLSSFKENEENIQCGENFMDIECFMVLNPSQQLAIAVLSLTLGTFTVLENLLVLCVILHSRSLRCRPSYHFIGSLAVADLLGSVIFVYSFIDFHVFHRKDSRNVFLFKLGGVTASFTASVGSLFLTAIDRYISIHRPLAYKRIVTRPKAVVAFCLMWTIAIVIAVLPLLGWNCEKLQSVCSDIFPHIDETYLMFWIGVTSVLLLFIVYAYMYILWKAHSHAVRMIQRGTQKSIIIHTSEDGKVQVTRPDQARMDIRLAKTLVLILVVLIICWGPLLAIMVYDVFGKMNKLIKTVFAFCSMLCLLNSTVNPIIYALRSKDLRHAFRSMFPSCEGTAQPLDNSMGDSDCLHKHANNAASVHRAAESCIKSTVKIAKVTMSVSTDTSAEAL
Chain of Cannabinoid receptor 2 (Homo sapiens) (P34972 whole entry): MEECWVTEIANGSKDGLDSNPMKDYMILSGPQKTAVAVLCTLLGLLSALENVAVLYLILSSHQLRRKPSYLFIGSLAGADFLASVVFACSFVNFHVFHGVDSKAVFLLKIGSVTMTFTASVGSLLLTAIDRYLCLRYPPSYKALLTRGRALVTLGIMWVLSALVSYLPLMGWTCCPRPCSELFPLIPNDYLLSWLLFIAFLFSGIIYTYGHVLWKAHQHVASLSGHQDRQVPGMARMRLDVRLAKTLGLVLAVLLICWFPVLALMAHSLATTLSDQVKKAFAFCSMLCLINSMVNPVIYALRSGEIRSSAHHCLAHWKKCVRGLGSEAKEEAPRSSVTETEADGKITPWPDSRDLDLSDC

Cc1c(Br)cn(Cc2ccc(F)cc2)c(=O)c1NC(=O)C1CCCCCC1
Activity [1]: Active | Activity [2]: 40% | Activity [3]: inactive | Activity [4]: Active | Activity [5]: inactive | Activity [6]: Active | inhibition [7]: inactive | Activity [8]: inactive | Activity [9]: Active | Activity [10]: inactive | Activity [11]: Active | inhibition [12]: inactive | Activity (Mus musculus [13]): Active | Time (Mus musculus [14]): 0.5 min | Time (Mus musculus [15]): 0.75 min | CI (Mus musculus [16]): 0.2012 | Activity (Mus musculus [17]): Active | Activity (Mus musculus [18]): inactive

O=C(Nc1c(O)c(Br)cn(Cc2ccc(F)cc2)c1=O)C1CCCCCC1
Activity [1]: Active | Activity [4]: Active

Cc1c(Br)c[nH]c(=O)c1NC(=O)C1CCCCCC1
inhibition [19]: Active | Activity [4]: inactive

COc1ccc(-c2cn(Cc3ccc(F)cc3)c(=O)c(NC(=O)C3CCCCCC3)c2C)cc1
Activity [1]: Active | Activity [4]: inactive

Cc1c(Cl)cn(Cc2ccc(F)cc2)c(=O)c1NC(=O)C1CCCCCC1
Activity [1]: Active | Activity [4]: inactive

Cc1c(Br)cc(NC(=O)C2CCCCCC2)c(=O)n1Cc1ccc(F)cc1
Activity [1]: Active | Activity [4]: inactive

Cc1c(-c2ccccc2)cc(NC(=O)C2CCCCCC2)c(=O)n1Cc1ccc(F)cc1
Activity [1]: Active | Activity [4]: inactive

COc1ccc(-c2cc(NC(=O)C3CCCCCC3)c(=O)n(Cc3ccc(F)cc3)c2C)cc1
Activity [1]: Active | Activity [4]: inactive

Cc1ccn(Cc2ccc(F)cc2)c(=O)c1NC(=O)C1CCCCCC1
inhibition [19]: Active | Activity [4]: inactive

Cc1c(Cl)cc(NC(=O)C2CCCCCC2)c(=O)n1Cc1ccc(F)cc1
inhibition [19]: Active | Activity [4]: inactive

Cc1c(-c2ccccc2)cn(Cc2ccc(F)cc2)c(=O)c1NC(=O)C1CCCCCC1
Activity [1]: Active | Activity [4]: inactive

Cc1ccc(NC(=O)C2CCCCCC2)c(=O)n1Cc1ccc(F)cc1
inhibition [19]: Active | Activity [4]: inactive

Cc1c(F)cc(NC(=O)C2CCCCCC2)c(=O)n1Cc1ccc(F)cc1
Activity [1]: Active | Activity [4]: inactive
